Our source for the ED50 values is ChEMBL document CHEMBL1121824, “1-Aryl-3-azabicyclo[3.1.0]hexanes, a new series of nonnarcotic analgesic agents” (1981).

A value given as a limit tells only on which side of the number the result lay.

Holding throughout (assay type): functional
For assay [1], the system named is Rattus norvegicus. In words: Analgesic activity was measured using inflamed rat paw pressure threshold method expressed as ED50 (sc). A digest of the protocol: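 Paw-pressure threshold in rats, left hind paw injected with 0.1 mL 20% brewers' yeast; threshold recorded 2 h post-yeast. Compound given subcutaneously in normal saline at times set by duration of action. Positive = ≥100% threshold rise; ED50 with 95% confidence limits via Finney linear arc sine transformation.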

Assay [2] relates to Rattus norvegicus. The experiment in a line: Analgesic activity was assessed for inflamed rat-paw reversal of abnormal (three legged) gait expressed as ED50 (sc). The gist of the method:
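Yeast (brewers') injected into plantar surface of left hind paw; gait scored 0–2 at 3 h. Rats scoring 2 received compound subcutaneously in normal saline; postdrug scores taken at set intervals. ≥50% gait reduction counted positive; ED50 = dose lowering score 2 to 1 in 50% of rats.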

Assay [3] has as its system Rattus norvegicus. In words: Analgesic activity for inflamed rat-paw reversal of abnormal (three legged) gait expressed as ED50 (po). A digest of the protocol:
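Rats given brewers' yeast in plantar surface of left hind paw; 3 h later gait scored 0 (normal) to 2 (maximal abnormal). Rats scoring 2 dosed orally in 2% starch suspension with 5% PEG 400 and Tween 80; gait rescored at set intervals. ED50 = dose reducing score from 2 to 1 in 50% of rats.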

In assay [4] the test system is Rattus norvegicus. In words: Analgesic activity was measured using inflamed rat paw pressure threshold method expressed as ED50 (po). The gist of the method:
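Modified Randall–Selitto: left hind paw sensitised with 0.1 mL 20% aqueous brewers' yeast, pressure-pain threshold read 2 h after yeast. Oral dosing in 2% starch/5% PEG 400/Tween 80, timed to peak effect. ≥100% threshold elevation positive; ED50 (dose giving this in 50% of rats) with 95% limits by Finney arc sine method.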

Assay [5] relates to Mus musculus. The experiment in a line: Analgesic activity was measured using mouse anti-writhing method expressed as ED50 (po). A digest of the protocol:
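Mice in pairs; writhing induced by intraperitoneal phenyl-p-quinone 1 mg/kg. Compound given orally in 2% starch suspension with 5% PEG 400 and a drop of Tween 80.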
Background: Writhing tests count abdominal constrictions after an irritant is injected.

The mark [6] stands for this setting: Rattus norvegicus, po, read-out: ED50.
Where [7] appears, read: Mus musculus, po, read-out: ED50.

As for `Cl.Oc1cccc(C23CNCC2C3)c1` (stereo not given), the values for the ED50 in assay [1] and in assay [2] were above 25 mg/kg and 16 mg/kg, respectively.
For `Cl.FC(F)(F)c1ccc(C23CNCC2C3)cc1` (stereo not given), the ED50 (in general, the midpoint of the dose-response relation) in assay [3] (setting [6]) is 38 mg/kg; in assay [4] (setting [6]), 40 mg/kg; in assay [5] (setting [7]), above 100 mg/kg.
`CC(C)c1ccc(C23CNCC2C3)cc1.Cl` (stereo not given): the ED50 in assay [1] was above 25 mg/kg; in assay [2], 9 mg/kg; in assay [5] (setting [7]), 30 mg/kg.
In the case of `COc1cccc(C23CC2CN(C)C3)c1.Cl` (stereo not given), in assay [3] (setting [6]), the ED50 is above 100 mg/kg.
In the case of `Cl.Clc1cccc(C23CNCC2C3)c1` (stereo not given), the ED50 in assay [3] (setting [6]) is above 50 mg/kg; in assay [4] (setting [6]), 50 mg/kg; in assay [5] (setting [7]), 34 mg/kg.
With `CN1CC2CC2(c2ccc(Cl)cc2)C1.Cl` (stereo not given), the ED50 in assay [3] (setting [6]) is above 50 mg/kg; in assay [4] (setting [6]) it was 60 mg/kg; in assay [5] (setting [7]), below 100 mg/kg.
Turning to `COc1ccc(C23CNCC2C3)cc1.Cl` (stereo not given), the values for the ED50 in assay [3] (setting [6]), in assay [4] (setting [6]) and in assay [5] (setting [7]) were 24 mg/kg, 49 mg/kg and 4 mg/kg, respectively.
Regarding `COc1ccc(C23CNCC2C3)cc1Br.Cl` (stereo not given), the ED50 in assay [3] (setting [6]) is above 25 mg/kg.
As to `Cl.Fc1ccc(C23CNCC2C3)cc1` (stereo not given), the ED50 in assay [3] (setting [6]) is above 50 mg/kg; in assay [4] (setting [6]) it was 14 mg/kg; in assay [5] (setting [7]) it was 34 mg/kg.
As for `Cl.FC(F)(F)c1cc(C23CNCC2C3)ccc1Cl` (stereo not given), the ED50 in assay [3] (setting [6]) stood at 177 mg/kg.
The same measure, in the same setting: in the case of `COc1cccc(C23CNCC2C3)c1.Cl` (stereo not given) it was 177 mg/kg.
For the compound `Cl.Fc1cccc(C23CNCC2C3)c1` (stereo not given), the ED50 was above 50 mg/kg in assay [3] (setting [6]), 67 mg/kg in assay [4] (setting [6]) and 21 mg/kg in assay [5] (setting [7]).
As to `Cl.Oc1ccc(C23CNCC2C3)cc1` (stereo not given), the ED50 in assay [3] (setting [6]) is above 200 mg/kg.
The same measure, in the same setting: in the case of `Cl.Clc1ccc(C23CNCC2C3)cc1Cl` (stereo not given) it was 141 mg/kg; in that of `CCCCCCc1ccc(C23CNCC2C3)cc1.Cl` (stereo not given), above 50 mg/kg.
As for `Cc1ccccc1C12CNCC1C2.Cl` (stereo not given), the ED50 in assay [3] (setting [6]) and in assay [5] (setting [7]) was above 50 mg/kg in each case.
For the compound `CCOc1ccc(C23CNCC2C3)cc1.Cl` (stereo not given), the ED50 in assay [3] (setting [6]) came out at 29 mg/kg.
On the same count and under the same terms, in the case of `CC(C)(C)c1ccc(C23CNCC2C3)cc1.Cl` (stereo not given) it was above 200 mg/kg.
As to `Cc1cccc(C23CNCC2C3)c1.Cl` (stereo not given), the ED50 in assay [3] (setting [6]) was above 50 mg/kg; in assay [4] (setting [6]) it was 25 mg/kg; in assay [5] (setting [7]), 18 mg/kg.
In the case of `Cc1ccc(C23CC2CN(CC2CC2)C3)cc1.Cl` (stereo not given), the ED50 in assay [3] (setting [6]) was above 50 mg/kg.
Still for that read-out and setting: the value for `C=CCN1CC2CC2(c2ccc(C)cc2)C1.Cl` (stereo not given) was above 50 mg/kg.
`Cc1ccc(C23CC2CN(C)C3)cc1.Cl` (stereo not given): the ED50 worked out at 20 mg/kg in assay [3] (setting [6]), 24 mg/kg in assay [4] (setting [6]) and 16 mg/kg in assay [5] (setting [7]).
Consider `Brc1ccc(C23CNCC2C3)cc1.Cl` (stereo not given), for which the ED50 in assay [3] (setting [6]) came to 141 mg/kg.
Regarding `CN1CC2CC2(c2cccc(O)c2)C1.Cl` (stereo not given), the ED50 in assay [1] is 25 mg/kg; in assay [3] (setting [6]), above 50 mg/kg; in assay [5] (setting [7]) it was above 50 mg/kg.
Take `Cl.Clc1ccccc1C12CNCC1C2` (stereo not given): the ED50 in assay [3] (setting [6]) was above 100 mg/kg.
As for `CCc1ccc(C23CNCC2C3)cc1.Cl` (stereo not given), the ED50 was determined as 13 mg/kg in assay [3] (setting [6]), 25 mg/kg in assay [4] (setting [6]) and 24 mg/kg in assay [5] (setting [7]).
In the case of `CCCCCCN1CC2CC2(c2ccc(C)cc2)C1.Cl` (stereo not given), the ED50 in assay [3] (setting [6]) is above 50 mg/kg.
`Cl.FC(F)(F)c1cccc(C23CNCC2C3)c1` (stereo not given): the ED50 turned out to be 28 mg/kg in assay [3] (setting [6]), 50 mg/kg in assay [4] (setting [6]) and 29 mg/kg in assay [5] (setting [7]).
Regarding `Cl.c1ccc(C23CNCC2C3)cc1` (single isomer, unassigned; (+)), the ED50 in assay [3] turned out to be 125 mg/kg; in assay [4], 79 mg/kg.
As for `Cl.c1ccc(C23CNCC2C3)cc1` (single isomer, unassigned; (-)), the figures for the ED50 in assay [3], in assay [4] and in assay [5] were above 200 mg/kg, 43 mg/kg and below 50 mg/kg, respectively.
With `Cc1ccc(C23CNCC2C3)cc1.Cl` (single isomer, unassigned; (-)) [BICIFADINE HYDROCHLORIDE], the ED50 in assay [3] was above 200 mg/kg; in assay [4], above 25 mg/kg.
On to `Cl.Clc1ccc(C23CNCC2C3)cc1` (stereo in doubt; 2a), for which the ED50 stood at 31 mg/kg in assay [3], 21 mg/kg in assay [4] and 21 mg/kg in assay [5].
For the compound `Cc1ccc(C23CNCC2C3)cc1.Cl` (stereo in doubt; 2b) [BICIFADINE HYDROCHLORIDE], the ED50 stood at 18 mg/kg in assay [3], 4 mg/kg in assay [2], 11 mg/kg in assay [4] and 13 mg/kg in assay [5] (setting [7]).
In the case of `Cl.c1ccc(C23CNCC2C3)cc1` (stereo in doubt; 2c), the ED50 in assay [3] is 70 mg/kg; in assay [4] (setting [6]), 71 mg/kg; in assay [5] (setting [7]), below 100 mg/kg.
`Cc1ccc(C23CNCC2C3)cc1.Cl` (stereo in doubt; 2v) [BICIFADINE HYDROCHLORIDE]: the figures for the ED50 in assay [3] and in assay [4] were 17 mg/kg and below 25 mg/kg, respectively.
With `Cl.Clc1ccc(C23CNCC2C3)cc1` (stereo in doubt; 2x), the ED50 was found to be 25 mg/kg in assay [3], 13 mg/kg in assay [4] and 19 mg/kg in assay [5].
On to `Cl.Clc1ccc(C23CNCC2C3)cc1` (stereo in doubt; 2y (-)), for which the ED50 in assay [3] is 150 mg/kg; in assay [4], above 50 mg/kg; in assay [5], below 100 mg/kg.
Turning to `CC(=O)Oc1ccccc1C(=O)O` [ASPIRIN], the ED50 was 74 mg/kg in assay [3] (setting [6]), 150 mg/kg in assay [4] (setting [6]) and 29 mg/kg in assay [5] (setting [7]).
With `COc1ccc2c3c1O[C@H]1[C@@H](O)C=C[C@H]4[C@@H](C2)N(C)CC[C@@]341.COc1ccc2c3c1O[C@H]1[C@@H](O)C=C[C@H]4[C@@H](C2)N(C)CC[C@@]341.O.O=P(O)(O)O.O=P(O)(O)O` [CODEINE PHOSPHATE], the ED50 turned out to be 51 mg/kg in assay [3] (setting [6]), 43 mg/kg in assay [4] (setting [6]) and 9 mg/kg in assay [5] (setting [7]).
